According to ChEMBL document CHEMBL5724801, “EUbOPEN Chemogenomics Library - Multiplex” (2024):
Values joined by “and” are separate entries in the source; they are usually repeats but may differ in a detail not shown here. Equal values may be shown once.

System: U2OS
Assay: Multiplex assay against U2OS
Format: toxicity, cell-based
Conditions: human
Procedure, shortened: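 Four dyes were applied at seeding to live cells: Hoechst33342, BioTracker Green Microtubule Cytoskeleton Dye, MitoTracker Red and Annexin V Alexa Fluor 680. Imaging after compound addition used a CQ1 microscope at 37°C and 5% CO2. CellPathfinder machine-learning gating then sorted cells into Hoechst high-intensity objects or normal cells, normal cells into healthy, pyknosed or fragmented nuclei, and pyknosed cells into mitotic or apoptotic, with tubulin, mitochondrial-mass and membrane-permeability phenotypes given as per cents of healthy-nucleus cells.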

[1] = 12 h, 1 µM, compound concentration 1 uM
[2] = 12 h, 10 µM, compound concentration 10 uM
[3] = 24 h, 1 µM, compound concentration 1 uM
[4] = 24 h, 10 µM, compound concentration 10 uM
[5] = 48 h, 1 µM, compound concentration 1 uM
[6] = 48 h, 10 µM, compound concentration 10 uM

## Cc1c(Cc2ccc3ccccc3n2)c2cc(F)ccc2n1CC(=O)O [TIMAPIPRANT]
[1]
  Population Apoptotic (%): 84% and 83%
  Population Fragmented Nuclei (%): 21% and 22%
  Population Healthy Nuclei (%): 69% and 70%
  Population Hoechst High Intensity Objects (%): 2% and 1%
  Population Membrane Permeable-Phenotype (%): 3% and 4%
  Population Mitochondria Different-Phenotype (%): 1% and 4%
  Population Mitotic Cells (%): 16%
  Population Normal (%): 97% and 98%
  Population Pyknosed Nuclei (%): 8% and 6%
  Population Tubulin-Different-Phenotype (%): 1% and 3%
[2]
  Population Apoptotic (%): 75% and 68%
  Population Fragmented Nuclei (%): 30% and 12%
  Population Healthy Nuclei (%): 62% and 75%
  Population Hoechst High Intensity Objects (%): 2% and 0%
  Population Membrane Permeable-Phenotype (%): 4% and 6%
  Population Mitochondria Different-Phenotype (%): 1% and 3%
  Population Mitotic Cells (%): 25% and 31%
  Population Normal (%): 97% and 99%
  Population Pyknosed Nuclei (%): 6% and 12%
  Population Tubulin-Different-Phenotype (%): 2% and 3%
  Total Cell Count: 244 and 132
[3]
  Population Apoptotic (%): 96% and 100%
  Population Fragmented Nuclei (%): 18% and 19%
  Population Healthy Nuclei (%): 73%
  Population Hoechst High Intensity Objects (%): 1%
  Population Membrane Permeable-Phenotype (%): 6% and 7%
  Population Mitochondria Different-Phenotype (%): 3% and 2%
  Population Mitotic Cells (%): 3% and 0%
  Population Normal (%): 98%
  Population Pyknosed Nuclei (%): 7%
  Population Tubulin-Different-Phenotype (%): 4% and 3%
[4]
  Population Apoptotic (%): 94% and 72%
  Population Fragmented Nuclei (%): 26% and 18%
  Population Healthy Nuclei (%): 66% and 74%
  Population Hoechst High Intensity Objects (%): 1% and 0%
  Population Membrane Permeable-Phenotype (%): 6% and 8%
  Population Mitochondria Different-Phenotype (%): 2%
  Population Normal (%): 98% and 100%
  Population Pyknosed Nuclei (%): 6% and 7%
  Population Tubulin-Different-Phenotype (%): 3%
  Total Cell Count: 278 and 152
[5]
  Population Apoptotic (%): 88% and 90%
  Population Fragmented Nuclei (%): 16% and 22%
  Population Healthy Nuclei (%): 77% and 71%
  Population Hoechst High Intensity Objects (%): 1% and 2%
  Population Membrane Permeable-Phenotype (%): 4% and 12%
  Population Mitochondria Different-Phenotype (%): 3% and 5%
  Population Mitotic Cells (%): 11% and 10%
  Population Normal (%): 98% and 97%
  Population Pyknosed Nuclei (%): 6%
  Population Tubulin-Different-Phenotype (%): 3% and 6%
[6]
  Population Apoptotic (%): 100% and 92%
  Population Fragmented Nuclei (%): 19% and 13%
  Population Healthy Nuclei (%): 74% and 80%
  Population Hoechst High Intensity Objects (%): 0% and 2%
  Population Membrane Permeable-Phenotype (%): 3% and 5%
  Population Mitochondria Different-Phenotype (%): 1% and 3%
  Population Mitotic Cells (%): 0% and 7%
  Population Normal (%): 99% and 97%
  Population Pyknosed Nuclei (%): 6%
  Population Tubulin-Different-Phenotype (%): 1% and 3%
  Total Cell Count: 392 and 204

## c1cc(OCCCN2CCCCC2)ccc1CN1CCCCC1 [JNJ-5207852]
[1]
  Population Apoptotic (%): 76% and 58%
  Population Fragmented Nuclei (%): 29% and 25%
  Population Healthy Nuclei (%): 65% and 62%
  Population Hoechst High Intensity Objects (%): 2% and 0%
  Population Membrane Permeable-Phenotype (%): 5% and 7%
  Population Mitochondria Different-Phenotype (%): 3%
  Population Mitotic Cells (%): 23% and 41%
  Population Normal (%): 97% and 99%
  Population Pyknosed Nuclei (%): 5% and 11%
  Population Tubulin-Different-Phenotype (%): 3%
  Total Cell Count: 253 and 106
[2]
  Population Apoptotic (%): 73% and 85%
  Population Fragmented Nuclei (%): 34% and 13%
  Population Healthy Nuclei (%): 57% and 80%
  Population Hoechst High Intensity Objects (%): 2% and 4%
  Population Membrane Permeable-Phenotype (%): 5% and 7%
  Population Mitochondria Different-Phenotype (%): 3% and 9%
  Population Mitotic Cells (%): 26% and 14%
  Population Normal (%): 97% and 95%
  Population Pyknosed Nuclei (%): 8% and 6%
  Population Tubulin-Different-Phenotype (%): 3% and 6%
  Total Cell Count: 228 and 120
[3]
  Population Apoptotic (%): 84% and 66%
  Population Fragmented Nuclei (%): 25% and 21%
  Population Healthy Nuclei (%): 65% and 68%
  Population Hoechst High Intensity Objects (%): 1% and 0%
  Population Membrane Permeable-Phenotype (%): 3% and 4%
  Population Mitochondria Different-Phenotype (%): 2%
  Population Mitotic Cells (%): 16% and 33%
  Population Normal (%): 98% and 100%
  Population Pyknosed Nuclei (%): 8% and 10%
  Population Tubulin-Different-Phenotype (%): 2% and 4%
  Total Cell Count: 287 and 119
[4]
  Population Apoptotic (%): 82% and 84%
  Population Fragmented Nuclei (%): 28% and 10%
  Population Healthy Nuclei (%): 62% and 80%
  Population Hoechst High Intensity Objects (%): 1%
  Population Membrane Permeable-Phenotype (%): 4% and 8%
  Population Mitochondria Different-Phenotype (%): 3% and 5%
  Population Mitotic Cells (%): 17% and 15%
  Population Normal (%): 98%
  Population Pyknosed Nuclei (%): 8%
  Population Tubulin-Different-Phenotype (%): 3% and 8%
  Total Cell Count: 271 and 157
[5]
  Population Apoptotic (%): 82% and 76%
  Population Fragmented Nuclei (%): 21% and 19%
  Population Healthy Nuclei (%): 69% and 71%
  Population Hoechst High Intensity Objects (%): 2% and 3%
  Population Membrane Permeable-Phenotype (%): 4% and 9%
  Population Mitochondria Different-Phenotype (%): 2% and 4%
  Population Mitotic Cells (%): 17% and 23%
  Population Normal (%): 97% and 96%
  Population Pyknosed Nuclei (%): 8%
  Population Tubulin-Different-Phenotype (%): 4% and 3%
  Total Cell Count: 400 and 152
[6]
  Population Apoptotic (%): 86% and 93%
  Population Fragmented Nuclei (%): 22% and 14%
  Population Healthy Nuclei (%): 70% and 78%
  Population Hoechst High Intensity Objects (%): 2% and 1%
  Population Membrane Permeable-Phenotype (%): 7% and 6%
  Population Mitochondria Different-Phenotype (%): 3% and 2%
  Population Mitotic Cells (%): 13% and 6%
  Population Normal (%): 97% and 98%
  Population Pyknosed Nuclei (%): 6%
  Population Tubulin-Different-Phenotype (%): 5% and 4%
  Total Cell Count: 345 and 245

## Cc1cccc(F)c1C(=O)Nc1cnc(-c2cc3c(cc2Cl)OC(F)(F)O3)cn1 [ZEGOCRACTIN]
[1]
  Population Apoptotic (%): 54.76% and 21.05%
  Population Fragmented Nuclei (%): 1.87% and 5.79%
  Population Healthy Nuclei (%): 86.93% and 78.51%
  Population Hoechst High Intensity Objects (%): 0%
  Population Membrane Permeable-Phenotype (%): 0.61% and 6.32%
  Population Mitochondria Different-Phenotype (%): 0% and 12.63%
  Population Mitotic Cells (%): 45.24% and 78.95%
  Population Normal (%): 100%
  Population Pyknosed Nuclei (%): 11.2% and 15.7%
  Population Tubulin-Different-Phenotype (%): 0.61% and 0%
[2]
  Population Apoptotic (%): 37.66% and 30.95%
  Population Fragmented Nuclei (%): 0.97% and 1.07%
  Population Healthy Nuclei (%): 80.39% and 76.47%
  Population Hoechst High Intensity Objects (%): 0.24% and 0%
  Population Membrane Permeable-Phenotype (%): 0.6% and 8.39%
  Population Mitotic Cells (%): 62.34% and 69.05%
  Population Normal (%): 99.76% and 100%
  Population Pyknosed Nuclei (%): 18.64% and 22.46%
  Population Tubulin-Different-Phenotype (%): 3.01% and 4.9%
  Total Cell Count: 414 and 187
[3]
  Population Apoptotic (%): 49.12% and 21.74%
  Population Fragmented Nuclei (%): 2.5% and 3.68%
  Population Healthy Nuclei (%): 86.54% and 82.21%
  Population Hoechst High Intensity Objects (%): 0%
  Population Membrane Permeable-Phenotype (%): 0.22% and 5.22%
  Population Mitochondria Different-Phenotype (%): 0.22% and 7.46%
  Population Mitotic Cells (%): 50.88% and 78.26%
  Population Normal (%): 100%
  Population Pyknosed Nuclei (%): 10.96% and 14.11%
  Population Tubulin-Different-Phenotype (%): 0.89% and 0.75%
[4]
  Population Apoptotic (%): 37.72% and 34.92%
  Population Fragmented Nuclei (%): 3.21% and 2.36%
  Population Healthy Nuclei (%): 75.24% and 67.92%
  Population Hoechst High Intensity Objects (%): 0%
  Population Membrane Permeable-Phenotype (%): 2.76% and 6.94%
  Population Mitotic Cells (%): 62.28% and 65.08%
  Population Normal (%): 100%
  Population Pyknosed Nuclei (%): 21.55% and 29.72%
  Population Tubulin-Different-Phenotype (%): 2.76% and 2.78%
  Total Cell Count: 529 and 212
[5]
  Population Apoptotic (%): 35.96% and 56%
  Population Fragmented Nuclei (%): 3.36% and 3.03%
  Population Healthy Nuclei (%): 87.83% and 87.5%
  Population Hoechst High Intensity Objects (%): 0%
  Population Membrane Permeable-Phenotype (%): 1.69% and 2.6%
  Population Mitochondria Different-Phenotype (%): 0.34% and 5.63%
  Population Mitotic Cells (%): 64.04% and 44%
  Population Normal (%): 100%
  Population Pyknosed Nuclei (%): 8.8% and 9.47%
  Population Tubulin-Different-Phenotype (%): 1.58% and 0.43%
[6]
  Population Apoptotic (%): 51.14% and 60.82%
  Population Fragmented Nuclei (%): 5.7% and 6.6%
  Population Healthy Nuclei (%): 63.11% and 59.72%
  Population Hoechst High Intensity Objects (%): 0.14% and 0%
  Population Membrane Permeable-Phenotype (%): 2.48% and 8.72%
  Population Mitotic Cells (%): 48.86% and 39.18%
  Population Normal (%): 99.86% and 100%
  Population Pyknosed Nuclei (%): 31.2% and 33.68%
  Population Tubulin-Different-Phenotype (%): 4.97% and 4.65%
  Total Cell Count: 703 and 288
